Assay results published in ChEMBL document CHEMBL1955761, “Privileged scaffolds or promiscuous binders: a comparative study on rhodanines and related heterocycles in medicinal chemistry” (J Med Chem, 2012).
The source made the active and inactive calls.

What was measured:
Dengue virus = assay: Inhibition of Dengue virus NS2B-NS3 protease using Abz-NleKRRS-3-(NO2)Y as substrate at 50 uM preincubated for 15 mins measured every sec for 15 mins by fluorimetric analysis
Prothrombin (Bos taurus) = Prothrombin (Bos taurus) (UniProt P00735); assay: Inhibition of bovine plasma thrombin using Boc-Val-Pro-Arg-AMC as substrate at 25 uM preincubated for 15 mins measured after 10 mins by fluorimetric assay
Method in brief: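 Purchased bovine plasma thrombin at 10 nM final, preincubated 15 min with 25 μM inhibitor; reaction started with 50 μM substrate. Buffer 50 mM Tris-HCl pH 7.5, 150 mM NaCl, 0.05% Tween 20. Triplicate, averaged.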

Escherichia coli [1] = assay: Inhibition of Escherichia coli MurA using PEP as substrate assessed as inorganic phosphate release at 25 uM preincubated for 10 mins measured after 60 mins […]
Escherichia coli [2] = assay: Inhibition of Escherichia coli MetAP at 10 uM after 15 mins by fluorescence analysis

| inhibition (Dengue virus) | inhibition (Prothrombin (Bos taurus)) | inhibition (Escherichia coli [1]) | inhibition (Escherichia coli [2]) | SMILES |
| --- | --- | --- | --- | --- |
| 31% | 14% | inactive | 15% | Cc1ccc(/C=C2\NC(=S)NC2=O)cc1 |
| 18% | inactive | inactive | inactive | COc1cccc(/C=C2\NC(=O)NC2=O)c1 |
| 51% | 20% | 62% | 12% | COc1ccc(/C=C/C=C2\SC(=S)NC2=O)cc1 |
| 26% | inactive | inactive | inactive | O=C1NC(=O)/C(=C/c2ccc([N+](=O)[O-])cc2)N1 |
| 42% | 32% | 66% | 12% | COc1cc(/C=C2\SC(=S)NC2=O)ccc1O |
| 20% | 11% | inactive | 13% | CN(C)c1ccc(/C=C2\SC(=O)NC2=O)cc1 |
| 19% | 27% | 100% | inactive | COc1cc(/C=C2\SC(=O)NC2=O)ccc1O |
| 46% | 25% | 65% | 11% | O=C1NC(=S)S/C1=C\c1ccc([N+](=O)[O-])cc1 |
| 11% | 24% | 30% | 11% | O=C1NC(=O)/C(=C/c2cccs2)S1 |
| 19% | 32% | 84% | 11% | COc1ccc(/C=C2\SC(=O)NC2=O)cc1 |
| 36% | 21% | 15% | inactive | CN(C)c1ccc(/C=C2\SC(=S)NC2=O)cc1 |
| 32% | 34% | inactive | inactive | O=C1NC(=O)/C(=C/c2ccc(O)cc2)S1 |
| 15% | 29% | inactive | 12% | O=C1NC(=O)/C(=C/c2ccccn2)S1 |
| 18% | 11% | 13% | inactive | COc1ccc(/C=C/C=C2\SC(=O)NC2=O)cc1 |
| inactive | 19% | 62% | 12% | O=C1NC(=O)/C(=C/c2ccc(Br)s2)S1 |
| 25% | 15% | inactive | inactive | O=C1NC(=O)/C(=C/c2ccccc2)S1 |
| 29% | 16% | inactive | inactive | CN(C)c1ccc(/C=C2\NC(=O)NC2=O)cc1 |
| 17% | 18% | inactive | inactive | Cc1ccc(/C=C2\SC(O)=NC2=O)cc1 |

More lines, now with the values behind:

| SMILES | inhibition (Dengue virus) | inhibition (Prothrombin (Bos taurus)) | inhibition (Escherichia coli [1]) | inhibition (Escherichia coli [2]) |
| --- | --- | --- | --- | --- |
| O=C1NC(=S)N[C@H]1Cc1ccc(O)cc1 | inactive | inactive | inactive | inactive |
| COc1ccc(/C=C2\NC(=O)NC2=O)cc1OC | 18% | inactive | inactive | inactive |
| O=C1NC(=S)N/C1=C\c1cccc(O)c1 | 28% | 12% | 21% | 15% |
| CN(C)c1ccc(/C=C2\NC(=S)NC2=O)cc1 | 42% | 25% | 51% | 75% |
| O=C1NC(=S)N/C1=C\c1ccccn1 | 47% | 38% | 13% | 95% |
| NC(=O)CC[C@@H]1NC(=S)NC1=O | 10% | inactive | 25% | inactive |
| O=C1NC(=S)N[C@H]1Cc1ccccc1 | inactive | inactive | 17% | 12% |
| CC(=O)N1C(=S)NC(=O)[C@@H]1Cc1ccccc1 | inactive | inactive | 19% | 12% |
| CC(=O)n1cc(/C=C2\NC(=S)NC2=O)c2ccccc21 | 43% | 11% | 13% | 15% |
| COc1cccc(/C=C2\NC(=S)NC2=O)c1 | 28% | 15% | 10% | 18% |
| CCCCC/C=C1\SC(=S)NC1=O | 35% | 18% | 14% | 21% |
| O=C1NC(=S)N/C1=C\c1ccccc1 | 35% | 17% | inactive | 12% |
| O=C1NC(=O)/C(=C2\CCOc3ccccc32)S1 | 35% | inactive | inactive | 11% |
| O=C1NC(=S)N/C1=C\c1ccc(Br)s1 | 46% | 17% | 75% | 10% |
| O=C1NC(=S)N/C1=C\c1c(F)c(F)c(F)c(F)c1F | 24% | 29% | 17% | 13% |
| C/C(=C1/SC(=S)NC1=O)c1ccccc1 | 23% | 19% | 33% | inactive |
| O=C1NC(=O)/C(=C/c2ccc(O)c(O)c2)N1 | 37% | 32% | 70% | 100% |
| O=C1NC(=S)N/C1=C\C=C\c1ccco1 | 37% | 38% | 69% | 23% |
| O=C1NC(=O)/C(=C/c2ccc3ccccc3c2)N1 | 36% | inactive | inactive | 46% |
| COc1ccc(/C=C2\NC(=S)NC2=O)cc1OC | 44% | 20% | 18% | 11% |
| CCC/C=C/C1NC(=S)NC1=O (stereo not given) | inactive | 14% | 77% | 19% |

| SMILES | inhibition (Dengue virus) | inhibition (Prothrombin (Bos taurus)) | inhibition (Escherichia coli [1]) | inhibition (Escherichia coli [2]) |
| --- | --- | --- | --- | --- |
| Cn1cc(/C=C2\NC(=O)NC2=O)c2ccccc21 | 34% | 20% | inactive | inactive |
| O=C1NC(=O)/C(=C/c2ccco2)N1 | 25% | 23% | 10% | inactive |
| CCCC/C=C/C1NC(=S)NC1=O (stereo not given) | inactive | 10% | 64% | inactive |
| CCCC/C=C1\NC(=S)NC1=O | 25% | 14% | 11% | 66% |
| O=C1NC(=O)C(Cc2cccs2)N1 (stereo not given) | inactive | inactive | inactive | inactive |
| CC(=O)N1C(=S)NC(=O)[C@@H]1CCC(N)=O | inactive | inactive | inactive | 13% |
| COc1cc(/C=C2\NC(=O)NC2=O)ccc1O | 13% | inactive | 17% | inactive |
| O=C1NC(=O)/C(=C/C2CCCCC2)S1 | 25% | inactive | inactive | inactive |
| O=C1NC(=O)/C(=C/c2c(F)c(F)c(F)c(F)c2F)N1 | 14% | 18% | 18% | inactive |
| O=C1NC(=O)C(Cc2ccccc2)S1 (stereo not given) | inactive | inactive | inactive | inactive |
| COc1ccccc1/C=C1\NC(=O)NC1=O | 18% | inactive | inactive | inactive |
| O=C1NC(=S)N/C1=C\c1ccc([N+](=O)[O-])cc1 | 35% | 19% | 15% | 13% |
| O=C1NC(=S)N/C1=C\c1cccs1 | 48% | 16% | inactive | inactive |
| O=C1NC(=S)N/C1=C1/CCOc2ccccc21 | 43% | 18% | 43% | 28% |
| CC(=O)n1cc(/C=C2\SC(=S)NC2=O)c2ccccc21 | 46% | 31% | 18% | inactive |
| O=C1NC(=S)N[C@@H]1Cc1ccccc1 | 14% | 12% | 11% | inactive |
| O=C1NC(=S)S/C1=C\c1ccco1 | 52% | 25% | 17% | inactive |
| O=C1NC(=O)[C@@H](Cc2ccccc2)N1 | inactive | inactive | inactive | inactive |
| O=C1NC(=O)/C(=C/c2cccs2)N1 | 16% | 22% | inactive | inactive |
| C/C(=C1/NC(=S)NC1=O)c1ccc(C2CCCCC2)cc1 | 12% | inactive | 13% | 58% |
| O=C1NC(=O)C(Cc2ccc(O)c(O)c2)N1 (stereo not given) | inactive | inactive | 79% | 84% |
